Experimental findings from ChEMBL document CHEMBL3826876, “Toward the Development of Specific G-Quadruplex Binders: Synthesis, Biophysical, and Biological Studies of New Hydrazone Derivatives” (J Med Chem, 2016) are described below.

Experiment [1] in a line: Effect on synthetic c-MYC G-quadruplex DNA topology at 4 mol equiv by circular dichroism spectroscopic analysis. The essentials:
(§1)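 CD spectra at 20 °C, 230-360 nm, 3 scans averaged, baseline subtracted; 10 µM G4 or 15 µM duplex in potassium- or lithium-phosphate pH 7.0 buffers with 100 mM KCl (c-kit2, c-myc: 5 mM potassium phosphate, 20 mM KCl); ligand 4 molar equiv added to folded DNA from 6 mM DMSO stock.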
In general terms: Circular dichroism is the unequal absorption of left and right circularly polarised light.

A short description of experiment [2]: Binding affinity to synthetic telomere 23 parallel G-quadruplex DNA assessed as change in melting temperature at 4 mol equiv in presence of 100 mM KCl buffer by circular dichroism spectroscopic analysis. The essentials: (§2)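 CD melting, 20-100 °C at 1 °C/min, signal at 264 (parallel), 290 (antiparallel) or 280 nm (duplex). G4 DNA 10 µM or duplex 15 µM, folded by heating at 90 °C 5 min and slow cooling, in 10 mM potassium phosphate (c-kit1, Tel23, Tel26) or lithium phosphate (Tel23-p, ds12) pH 7.0 with 100 mM KCl. Ligand 4 equiv; Tm by curve fit, ΔTm vs DNA alone; duplicate average.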

A short description of experiment [3]: Binding affinity to synthetic self-complementary DNA 12-mer duplex assessed as change in melting temperature at 4 mol equiv in presence of 100 mM KCl buffer by circular dichroism spectroscopic analysis. The essentials: as §2
The nature of experiment [4]: Binding affinity to synthetic c-MYC G-quadruplex DNA assessed as change in melting temperature at 4 mol equiv in presence of 20 mM KCl buffer by circular dichroism spectroscopic analysis.
Experiment [5] can be described thus: Binding affinity to synthetic telomere 26 G-quadruplex DNA assessed as change in melting temperature at 4 mol equiv in presence of 100 mM KCl buffer by circular dichroism spectroscopic analysis. The essentials:
as §2

Experiment [6] is described as follows: Binding affinity to synthetic c-KIT2 G-quadruplex DNA assessed as change in melting temperature at 4 mol equiv in presence of 20 mM KCl buffer by circular dichroism spectroscopic analysis. The essentials:
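CD melting as for other targets (20-100 °C, 1 °C/min, 10 µM folded G4, ligand 4 equiv), but in 5 mM potassium phosphate with 20 mM KCl; c-kit2 read at 264 nm as parallel G4. ΔTm from fitted Tm, duplicate average.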

Experiment [7] is described as follows: Binding affinity to synthetic telomere 23 G-quadruplex DNA assessed as change in melting temperature at 4 mol equiv in presence of 100 mM KCl buffer by circular dichroism spectroscopic analysis. Summed up:
as §2

The nature of experiment [8]: Effect on synthetic telomere 23 G-quadruplex DNA topology at 4 mol equiv by circular dichroism spectroscopic analysis. Summed up:
as §1

Experiment [9] in a line: Effect on synthetic c-KIT2 G-quadruplex DNA topology at 4 mol equiv by circular dichroism spectroscopic analysis. The essentials:
as §1

The species entered for experiment [10] is Homo sapiens. The experiment is described as follows: Binding affinity to human 5'-FAM/3'-TAMRA labeled telomere 21 G-quadruplex DNA assessed as increase in melting temperature by FRET assay. The essentials: (§3)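 FRET melting screen in 60 mM potassium cacodylate pH 7.4, labelled probe 400 nM annealed at 85 °C for 10 min; ligands at various concentrations up to 20 µM, diluted from 10 mM DMSO stock via 10 mM HCl. Excitation 450-495 nm, emission 515-545 nm, 30-100 °C in 0.5 °C steps with 30 s hold; ΔTm by curve fitting, triplicate.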

Experiment [11] is described as follows: Binding affinity to synthetic c-KIT1 G-quadruplex DNA assessed as change in melting temperature at 4 mol equiv in presence of 100 mM KCl buffer by circular dichroism spectroscopic analysis. Summed up: as §2
Experiment [12] is described as follows: Effect on synthetic c-KIT1 G-quadruplex DNA topology at 4 mol equiv by circular dichroism spectroscopic analysis. The essentials:
as §1

Experiment [13] is described as follows: Effect on synthetic telomere 26 G-quadruplex DNA topology at 4 mol equiv by circular dichroism spectroscopic analysis. Summed up:
as §1

A short description of experiment [14]: Effect on synthetic telomere 23 parallel G-quadruplex DNA topology at 4 mol equiv by circular dichroism spectroscopic analysis. Summed up: as §1
A short description of experiment [15]: Effect on synthetic self-complementary DNA 12-mer duplex topology at 4 mol equiv in presence of K+ ions by circular dichroism spectroscopic analysis. Summed up:
as §1

Experiment [16] is filed under the species Homo sapiens. Put plainly: Binding affinity to human 5'-FAM/3'-TAMRA labeled duplex DNA T-loop assessed as increase in melting temperature by FRET assay. Summed up: as §3
Experiment [17] can be described thus: Induction of G-quadruplex formation in synthetic unfolded telomere 23 DNA assessed as increase in molar ellipticity after 10 mins in absence of metal cation by circular dichroism titration method. The essentials:
(§4)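 CD titration without metal ions: unfolded oligonucleotide 12-15 µM in 50 mM Tris; ligand added in 0.5 equiv steps, spectrum recorded 10 min after each addition at 20 °C, 230-360 nm, 3 scans averaged.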

Experiment [18] can be described thus: Binding affinity to synthetic c-KIT2 G-quadruplex DNA assessed as increase in thermal stability in presence of 20 mM KCl buffer by circular dichroism spectroscopic analysis. Summed up: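 CD melting in 5 mM potassium phosphate, 20 mM KCl, 10 µM folded G4, heated 20-100 °C at 1 °C/min; ligand:DNA ratios 1:1, 2:1 and 4:1 compared; Tm from curve fit.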
A short description of experiment [19]: Induction of parallel G-quadruplex formation in synthetic unfolded c-KIT1 DNA assessed as increase in molar ellipticity after 10 mins by in absence of metal cation circular dichroism titration method. The essentials:
as §4

A short description of experiment [20]: Induction of parallel G-quadruplex formation in synthetic unfolded c-KIT2 DNA assessed as increase in molar ellipticity after 10 mins in absence of metal cation by circular dichroism titration method. The essentials: as §4
A short description of experiment [21]: Binding affinity to 5'-FAM/3'-TAMRA labeled c-KIT2 G-quadruplex DNA (unknown origin) assessed as change in melting temperature at 4:1 ligand:DNA ratio in presence of 20 mM KCl buffer by FRET assay. Summed up:
(§5)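 FRET melting of FAM/TAMRA-labelled G4 oligos (400 nM, annealed 85 °C 10 min) with ligand at 4 equiv, same buffers as CD (20 mM KCl for c-kit2 and c-myc; 100 mM KCl for telomeric parallel form, annealed at high concentration). Excitation 450-495 nm, emission 515-545 nm, read every 0.5 °C over 30-100 °C; ΔTm by curve fit; duplicate runs averaged.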

Experiment [22] can be described thus: Binding affinity to 5'-FAM/3'-TAMRA labeled c-MYC G-quadruplex DNA (unknown origin) assessed as change in melting temperature at 4:1 ligand:DNA ratio in presence of 20 mM KCl buffer by FRET assay. The essentials: as §5
Experiment [23] can be described thus: Binding affinity to human 5'-FAM/3'-TAMRA labeled telomere 21 parallel G-quadruplex DNA (unknown origin) assessed as change in melting temperature at 4:1 ligand:DNA ratio in presence of 100 mM KCl buffer by FRET assay. Summed up: as §5
Experiment [24] in a line: Effect on preformed synthetic c-MYC parallel G-quadruplex DNA topology in tris buffer after 10 mins by circular dichroism titration method.

Activity calls are given as the source filed them. No cut-off for these calls is given here. A value given as a limit tells only on which side of the number the result lay.

Broadly, the ΔTm is the change in melting temperature against a reference sample. For the compound `C(=N\Nc1ccccn1)/c1c(-c2ccccc2)nc2n1ccc1nc(-c3ccccc3)c(/C=N/Nc3ccccn3)n12`, the result (in experiment [1]; in experiment [8]; in experiment [9]; in the experiment filed under Homo sapiens [10]; in [12]; in experiment [13]) was inactive. Besides, the result in experiment [14] and in [15] was inactive. Also, the ΔTm was 1.3 °C in experiment [2]; 0.9 °C in [3]; -0.2 °C in experiment [4]; -1.6 °C in experiment [5]; 0 °C in experiment [6]; -1 °C in [7]. In experiment [11], the thermal shift (ΔTm) turned out to be 0.4 °C.
Consider `CN1C(=C2\C(=N\Nc3ccccn3)c3ccccc3N2C)/C(=N/Nc2ccccn2)c2ccccc21`, for which the outcome (in experiment [1]; in [8]; in experiment [9]; in the experiment filed under Homo sapiens [10]; in experiment [12]; in [13]) was inactive. Also, the outcome in [14] and in [15] was inactive. Also, the thermal shift (ΔTm) in experiment [2] was 4 °C; in experiment [3], -0.7 °C; in experiment [4], 1.6 °C; in experiment [5], -2 °C; in experiment [6] it was 2 °C; in experiment [7], -2.5 °C. For the same compound, the thermal shift (ΔTm) in experiment [11] worked out at 1.5 °C.
For the compound `Cn1c(Cl)c(/C=N/NC(=N)N)c2ccc(/C=N/NC(=N)N)cc21`, the result in experiment [1], in [8], in [9], in experiment [12], in [13] and in experiment [14] was inactive. The outcome in [15] was inactive. Further, the shift in melting temperature (ΔTm) is more than 20 °C in experiment [2]; more than 20 °C in [4]; 5.8 °C in [5]; more than 20 °C in experiment [6]; 6 °C in [7]; more than 15 °C in experiment [11]. Also, the outcome in the experiment listed under Homo sapiens [10] and in the experiment listed under Homo sapiens [16] was Active.
As to `Cn1c(Cl)c(/C=N/NC(=N)N)c2cc3c(/C=N/NC(=N)N)c(Cl)n(C)c3cc21`, the result in experiment [1], in [8], in experiment [9], in experiment [12], in [13] and in [14] was inactive. In addition, the result in [15] was inactive. Also, the ΔTm in experiment [2] was more than 20 °C; in experiment [4] it was more than 20 °C; in experiment [5], 1.3 °C; in experiment [6], more than 15 °C; in experiment [7], 3 °C; in experiment [11] it was more than 15 °C. Besides, the result in the experiment listed under Homo sapiens [10] and in the experiment filed under Homo sapiens [16] was Active.
Take `N=C(N)N/N=C/c1ccc2c(/C=N/NC(=N)N)c(Cl)n(-c3ccccc3)c2c1`: the result in [1], in experiment [8], in experiment [9], in experiment [12], in experiment [13] and in experiment [14] was inactive. In addition, the outcome in [15] was inactive. The ΔTm was more than 20 °C in [2]; more than 20 °C in experiment [4]; 5.1 °C in experiment [5]; more than 15 °C in experiment [6]; 5.6 °C in [7]; more than 15 °C in experiment [11]. Moreover, the result in the experiment listed under Homo sapiens [10] and in the experiment listed under Homo sapiens [16] was Active.
For `N=C(N)N/N=C/c1c(-c2ccsc2)nc2n1ccc1nc(-c3ccsc3)c(/C=N/NC(=N)N)n12`, the result in experiment [1], in [17], in experiment [8], in experiment [9], in [12] and in [13] was inactive. Also, the outcome in experiment [14], in [15] and in [24] was inactive. Also, the ΔTm was more than 20 °C in experiment [2]; 3.5 °C in experiment [3]; more than 20 °C in experiment [4]; -6.5 °C in [5]; more than 20 °C in experiment [6]; -4.9 °C in experiment [7]. In addition, the shift in melting temperature (ΔTm) was more than 20 °C in experiment [21], more than 15 °C in experiment [11], more than 20 °C in [22] and more than 20 °C in experiment [23]. Besides, the Activity entry in experiment [18] and in experiment [19] was “Dose-dependent effect” throughout. For the same compound, the result (in experiment [20]; in the experiment listed under Homo sapiens [10]) was Active.
`CN1C(=C2\C(=N\NC(=N)N)c3ccccc3N2C)/C(=N/NC(=N)N)c2ccccc21`: the outcome (in experiment [1]; in [8]; in experiment [9]; in the experiment listed under Homo sapiens [10]; in experiment [12]; in experiment [13]) was inactive. Besides, the result in experiment [14] and in experiment [15] was inactive. Also, the ΔTm is 7.7 °C in experiment [2]; -0.8 °C in experiment [3]; 11 °C in experiment [4]; 0.2 °C in experiment [5]; 8.2 °C in [6]; -0.5 °C in experiment [7]. In [11], the ΔTm turned out to be 0.9 °C.
